In the library only some 3.8% were active in any assay of this set; here they are far more common.
OX1R antag-1: blocks the human orexin 1 receptor | inhibition, % at 6.6 µM | O43613 | OX1R-expressing cells, FRET antagonist read-out | 1.8% of 330,000 active; in the data active = inhibition mostly above about 38%, no sharp cut-off; inactive = mostly below about 40%;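 also: 0% = agonist challenge alone and 100% = reference antagonist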
OX1R antag-2: blocks the human orexin 1 receptor; O43613; CHO/OX1R cells, Fluo-8 calcium fluorescence, orexin A; inhibition, % at 5 µM; 0.43% of 330,000 active; AID 434989;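 active = inhibition above its plate's threshold, mean inhibition of all tested compounds on the plate plus 3 SD, cut at about 37% in these data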;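 also: 0% = orexin A challenge wells and 100% = SB-334867-A antagonist wells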
GPR7 antag: antagonists of human GPR7 (neuropeptides B/W receptor 1) | P48145 | GPR7-expressing cells, fluorescence antagonist assay | inhibition, % at 4.4 µM | 1.1% of 290,000 active; in the data active = inhibition above about 16%, passing the limit was not always enough;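 also: cells stimulated with the agonist NPW; 0% = agonist with vehicle and 100% = vehicle without agonist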
Target sequence (P48145 whole entry, looked up): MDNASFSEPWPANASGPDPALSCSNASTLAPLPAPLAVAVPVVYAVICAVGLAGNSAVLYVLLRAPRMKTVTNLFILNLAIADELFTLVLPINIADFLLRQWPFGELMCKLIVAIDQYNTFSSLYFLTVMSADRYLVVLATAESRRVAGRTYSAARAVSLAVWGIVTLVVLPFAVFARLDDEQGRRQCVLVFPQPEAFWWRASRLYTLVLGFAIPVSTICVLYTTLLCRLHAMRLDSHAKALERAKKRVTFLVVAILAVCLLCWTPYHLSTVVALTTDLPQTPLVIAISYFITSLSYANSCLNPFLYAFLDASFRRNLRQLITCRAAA
CHO parental Ca: counter-screen: ATP calcium response change in parental CHO cells | parental CHO-K1, ATP-induced calcium, Fluo-8 fluorescence | inhibition, % at 5.6 µM | 0.63% of 330,000 active | AID 463079;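 active = inhibition above that plate's mean sample inhibition plus 3 SD, cut at about 26% in these data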;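 also: 0% = ATP-challenged DMSO wells and 100% = DMSO wells without ATP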
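Material: parental CHO cells / Compound: single nominal dose of 5.6 µM per compound / Signal: Fluo-8 fluorescence / Replicates: singlicate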
MPTP block: inhibitors of mitochondrial permeability transition pore | isolated mouse mitochondria, Ca2+ swelling absorbance, 30 min | 1.4% of 360,000 active | inhibition, % at 10 µM;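 active = inhibition of 50% or more, scaled per plate between neutral and stimulator controls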;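 also: 0% = DMSO wells given calcium and 100% = 1 mM EGTA wells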
MPTP counter: membrane potential counter-screen of mitochondrial pore inhibitors; shares compounds with MPTP block; 78% of 5,000 active; isolated mitochondria, Rhodamine 123 fluorescence; inhibition, % at 10 µM; in the data active = inhibition above about 22%;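 also: 0% = DMSO vehicle and 100% = positive control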
MPTP abs DR: MPTP inhibition, dose response swelling confirmation | shares compounds with MPTP block | isolated mitochondria swelling, absorbance | IC50, µM | 58% of 780 active | AID 651561; in the data active = IC50 below about 20 µM
MPTP counter DR: active in counter-screen for permeability transition pore inhibitors. IC50, µM. AID 651564. isolated mitochondria counterscreen, fluorescence read-out. 49% of 780 active. shares compounds with MPTP block; in the data active = IC50 below about 80 µM
* hit, by the source's call.

How did Cc1ccc(S(=O)(=O)N/N=C/c2ccc(O)cc2O)cc1[N+](=O)[O-] do in these assays?
OX1R antag-1: 16; OX1R antag-2: -15; GPR7 antag: -4; CHO parental Ca: -7; MPTP block: -1

What do the screens show for `OC1(c2ccc3ccccc3c2)CCN(Cc2ccccc2)C1` (configuration not stated)?
OX1R antag-1: 23; OX1R antag-2: -31; GPR7 antag: 3; CHO parental Ca: -15; MPTP block: 55*; MPTP counter: -3; MPTP abs DR: inactive; MPTP counter DR: >80

How did CC(C)S(=O)(=O)C1=NSC2=NC(=O)/C(=C\c3ccc(-c4ccccc4)o3)C(=N)N21 do in these assays?
OX1R antag-1: 35; OX1R antag-2: 1; GPR7 antag: 3; CHO parental Ca: -3; MPTP block: 106*; MPTP counter: 68*

What do the screens show for `CCCCNC(=O)c1ccc(Cc2cn(C)c3ccccc23)nc1`?
MPTP block: 1

Results for CCOC(=O)[C@@H]1[C@H]2COc3cc(OC)ccc3[C@H]2N2C(=O)N(c3ccc(C(F)(F)F)cc3)C(=O)[C@]12C ?
OX1R antag-1: 20; OX1R antag-2: 31; CHO parental Ca: 50*; MPTP block: 84*; MPTP counter: 90*

How did CCC(=O)N1CCC1(C)C(=O)Nc1cccc(OC)c1OC (configuration not stated) do in these assays?
MPTP block: 1

Results for Cc1cc(N2C(=O)C3C4CC(c5ccccc5)C(C4)C3C2=O)no1 (configuration not stated) ?
OX1R antag-1: 20; OX1R antag-2: -32; GPR7 antag: -10; CHO parental Ca: -13; MPTP block: 0

What do the screens show for `COc1cc(C)c(NC(=S)Nc2ccc(C)c(Cl)c2)cc1OC`?
OX1R antag-1: 13; OX1R antag-2: -16; GPR7 antag: -8; CHO parental Ca: -10; MPTP block: 61*; MPTP counter: 77*

Results for O=C(c1ccccc1)N1CCc2ccccc21 ?
OX1R antag-1: 12; OX1R antag-2: -18; GPR7 antag: -4; CHO parental Ca: -13; MPTP block: -9

How did Cc1cccc(S(=O)(=O)NC(=O)C2(C)CCN2C(=O)Cc2ccccc2)c1 (configuration not stated) do in these assays?
MPTP block: -2

How did Cc1cccc(C)c1OCC(O)CN1CCC(CN2C(=O)c3cccc4cccc(c34)C2=O)CC1 (configuration not stated) do in these assays?
OX1R antag-1: 19; OX1R antag-2: -31; GPR7 antag: -14; CHO parental Ca: -15; MPTP block: 62*; MPTP counter: 11

How did COc1ccc(C(CNC(=O)c2oc3ccc(C)cc3c2C)N2CCCCC2)cc1 (configuration not stated) do in these assays?
OX1R antag-1: 16; OX1R antag-2: -19; GPR7 antag: -16; CHO parental Ca: -35; MPTP block: 2

Results for O=C(CNC(=O)c1ccc(Cl)c([N+](=O)[O-])c1)OC1CCCCC1=O (configuration not stated) ?
OX1R antag-1: 25; OX1R antag-2: -5; CHO parental Ca: -11; MPTP block: 0

Results for CC1=NN(C(N)=S)C(=O)C1N=Nc1ccc([N+](=O)[O-])cc1 (configuration not stated) ?
OX1R antag-1: -2; OX1R antag-2: -3; GPR7 antag: -14; CHO parental Ca: -2; MPTP block: 6

What do the screens show for `COc1cc(OC)cc(C(=O)N[C@H](C(=O)NCc2cccs2)C(C)C)c1`?
OX1R antag-1: 24; OX1R antag-2: -22; GPR7 antag: 0; CHO parental Ca: -20; MPTP block: 0

Results for CCOC(=O)N(C)OC(=O)Nc1ccc(Cl)c(Cl)c1 ?
OX1R antag-1: 13; OX1R antag-2: 9; GPR7 antag: 2; CHO parental Ca: 27; MPTP block: 73*; MPTP counter: 83*

How did COc1ccccc1C1CC(=O)Oc2ccc(C(C)(C)C)cc21 (configuration not stated) do in these assays?
OX1R antag-1: 13; OX1R antag-2: 12; CHO parental Ca: -15; MPTP block: 0

How did Cc1nc2ccc(NS(=O)(=O)c3ccc(C)c(C)c3)cc2s1 do in these assays?
OX1R antag-1: 37; OX1R antag-2: 32; GPR7 antag: 13; CHO parental Ca: 55*; MPTP block: 96*; MPTP counter: 94*

Results for CC(Sc1nncs1)C(=O)Nc1ccc2c(c1)OCO2 (configuration not stated) ?
OX1R antag-1: 3; OX1R antag-2: -12; GPR7 antag: -12; CHO parental Ca: -12; MPTP block: -1

How did O=C(NCc1cccc(C(F)(F)F)c1)c1cc(Cl)cc(Cl)c1 do in these assays?
OX1R antag-1: 42*; OX1R antag-2: -33; GPR7 antag: 1; CHO parental Ca: -22; MPTP block: 100*; MPTP counter: 88*

What do the screens show for `Cc1ccc(S(=O)(=O)Nc2ccccc2C(=O)Nc2nc(-c3ccc(F)cc3)cs2)cc1`?
OX1R antag-1: 67*; OX1R antag-2: 52*; GPR7 antag: 18; CHO parental Ca: 26; MPTP block: 70*; MPTP counter: 14

What do the screens show for `CC(=O)N1CCN(c2ccc(NC(=S)NC(=O)COc3ccc(C(C)(C)C)cc3)cc2)CC1`?
OX1R antag-1: 40; OX1R antag-2: 24; GPR7 antag: -9; CHO parental Ca: 21; MPTP block: 88*; MPTP counter: 88*

Results for O=C(/C=C/c1ccccc1)NC(NC(=S)Nc1ccc(Cl)cc1)C(Cl)(Cl)Cl (configuration not stated) ?
OX1R antag-1: 75; OX1R antag-2: 16; GPR7 antag: 3; CHO parental Ca: 4; MPTP block: 99*; MPTP counter: 58*

Results for CC(C)C[C@H](NC(=O)c1[nH]cnc1C(=O)N[C@@H](C)C(=O)OC(C)(C)C)C(=O)OC(C)(C)C ?
OX1R antag-1: 14; OX1R antag-2: -50; CHO parental Ca: -40; MPTP block: 0

How did O=C(NCc1ccc2c(c1)OCO2)c1cc(-c2cc(Cl)ccc2O)n[nH]1 do in these assays?
OX1R antag-1: 10; OX1R antag-2: -19; GPR7 antag: -5; CHO parental Ca: -6; MPTP block: 64*; MPTP counter: 62*

Results for CCc1ccc(OCC(=O)Nc2ccc(-c3cc4ccccc4oc3=O)c(OC)c2)cc1 ?
OX1R antag-1: 28; OX1R antag-2: 10; GPR7 antag: -7; CHO parental Ca: 40*; MPTP block: 101*; MPTP counter: 97*

What do the screens show for `CNc1ccccc1NC(=O)C1CCCN1C(=O)OCc1ccccc1` (configuration not stated)?
OX1R antag-1: 5; OX1R antag-2: -11; GPR7 antag: 9; CHO parental Ca: -23; MPTP block: -2
